From ChEMBL document CHEMBL4828761, “Development and crystallography-aided SAR studies of multifunctional BuChE inhibitors and 5-HT6R antagonists with β-amyloid anti-aggregation properties” (Eur J Med Chem, 2021)

Key:
[1] = molecular target: Cholinesterase (Equus caballus, UniProt P81908); assay: Inhibition of equine serum BuChE using BTC as substrate preincubated with enzyme for 5 mins followed by substrate addition for 5 mins by Ellman's method; type: cell-free
[2] = molecular target: Cholinesterase (Homo sapiens, UniProt P06276); assay: Inhibition of BuChE in human plasma using BTC as substrate preincubated with enzyme for 5 mins followed by substrate addition for 5 mins by Ellman's method; type: cell-free
Outline: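 Human plasma BuChE at 0.384 U/mL final, with DTNB in 0.1 M phosphate pH 8.0. […] BTC solution (0.00375 M) added; A412 after 5 min. Run in triplicate; IC50 from nonlinear regression of residual activity versus concentration.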

[3] = Metabolic stability in mouse liver microsomes assessed as parent compound remaining at 50 microM preincubated for 5 mins followed by incubation with NADPH regenerating system for 120 mins by UPLC-MS analysis; type: ADME, Microsome; settings: time 125 min, read-out: Stability
Outline: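 Mouse liver microsomes 1 mg/mL in 0.1 M Tris-HCl pH 7.4 with 50 μM compound, preincubated 5 min at 37 °C, then started with NADPH regeneration system; stopped after 120 min at 37 °C with cold methanol, centrifuged, supernatant analysed by UPLC-MS for remaining parent and metabolites. Verapamil served as reference.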

[4] = Cytotoxicity against human HepG2 cells assessed as non-toxic concentration incubated for 72 hrs by MTS assay; type: cell-based; settings: read-out: MNCC
Outline: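 HepG2 cells grown in MEM with 2 mM glutamine, 1% NEAA, 10% FBS at 37 °C, 5% CO2. Compounds tested in quadruplicate at 0.1, 1, 10 and 100 μM for 72 h; viability read by MTS (CellTiter 96 AQueous) assay. Doxorubicin 1 μM and CCCP 10 μM served as positive controls.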

[5] = Initial plasma concentration in CD-1 mouse at 3 mg/kg, iv by LC-ESI-MS/MS analysis; type: ADME, organism-based
Outline: (§1)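 Adult male CD-1 mice (20–25 g), dosed in saline i.v. 3 mg/kg or intragastrically 30 mg/kg; 6 animals per time point. Under i.p. ketamine/xylazine anaesthesia, blood collected after decapitation into heparinized tubes, plasma separated; brain homogenized in pH 7.4 phosphate buffer (1:2.5). Acetonitrile precipitation with internal standard, LC/ESI-MS/MS on C18 with formic acid eluents; non-compartmental parameters.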

[6] = Cmax in CD-1 mouse plasma at 30 mg/kg, po measured for 480 mins by LC-ESI-MS/MS analysis; type: ADME, organism-based; parameters: route oral, dose 30 mg/kg, time 480 min; outline: as §1
[7] = Initial drug concentration in CD-1 mouse brain at 3 mg/kg, iv by LC-ESI-MS/MS analysis; type: ADME, organism-based; outline: as §1
[8] = Cmax in CD-1 mouse brain at 30 mg/kg, po measured for 480 mins by LC-ESI-MS/MS analysis; type: ADME, organism-based; parameters: route oral, dose 30 mg/kg, time 480 min; outline: as §1
[9] = Tmax in CD-1 mouse plasma at 30 mg/kg, po measured for 480 mins by LC-ESI-MS/MS analysis; type: ADME, organism-based; outline: as §1
[10] = AUC (0 to t) in CD-1 mouse plasma at 3 mg/kg, iv measured for 480 mins by LC-ESI-MS/MS analysis; type: ADME, organism-based; parameters: dose 3 mg/kg, time 480 min; outline: as §1
[11] = AUC (0 to t) in CD-1 mouse plasma at 30 mg/kg, po measured for 480 mins by LC-ESI-MS/MS analysis; type: ADME, organism-based; parameters: time 480 min, dose 30 mg/kg; outline: as §1
[12] = AUC (0 to t) in CD-1 mouse brain at 3 mg/kg, iv measured for 480 mins by LC-ESI-MS/MS analysis; type: ADME, organism-based; settings: in vivo, 8 h; outline: as §1
[13] = AUC (0 to t) in CD-1 mouse brain at 30 mg/kg, po measured for 480 mins by LC-ESI-MS/MS analysis; type: ADME, organism-based; settings: in vivo, 8 h; outline: as §1
[14] = MRT in CD-1 mouse plasma at 3 mg/kg, iv measured for 480 mins by LC-ESI-MS/MS analysis; type: ADME, organism-based; settings: in vivo, 8 h; outline: as §1
[15] = MRT in CD-1 mouse plasma at 30 mg/kg, po measured for 480 mins by LC-ESI-MS/MS analysis; type: ADME, organism-based; outline: as §1
[16] = MRT in CD-1 mouse brain at 3 mg/kg, iv measured for 480 mins by LC-ESI-MS/MS analysis; type: ADME, organism-based; outline: as §1
[17] = MRT in CD-1 mouse brain at 30 mg/kg, po measured for 480 mins by LC-ESI-MS/MS analysis; type: ADME, organism-based; outline: as §1
[18] = Oral bioavailability in CD-1 mouse at 30 mg/kg measured for 480 mins by LC-ESI-MS/MS analysis; type: ADME, organism-based; settings: in vivo; outline: as §1
[19] = Apparent oral volume of distribution at steady state in CD-1 mouse at 30 mg/kg measured for 480 mins by LC-ESI-MS/MS analysis; type: ADME, organism-based; settings: in vivo; outline: as §1
[20] = Apparent oral clearance in CD-1 mouse at 30 mg/kg measured for 480 mins by LC-ESI-MS/MS analysis; type: ADME, organism-based; settings: in vivo; outline: as §1
[21] = Half life in CD-1 mouse plasma at 3 mg/kg, iv measured for 480 mins by LC-ESI-MS/MS analysis; type: ADME, organism-based; outline: as §1
[22] = Half life in CD-1 mouse plasma at 30 mg/kg, po measured for 480 mins by LC-ESI-MS/MS analysis; type: ADME, organism-based; outline: as §1
[23] = Half life in CD-1 mouse brain at 3 mg/kg, iv measured for 480 mins by LC-ESI-MS/MS analysis; type: ADME, organism-based; outline: as §1
[24] = Half life in CD-1 mouse brain at 30 mg/kg, po measured for 480 mins by LC-ESI-MS/MS analysis; type: ADME, organism-based; outline: as §1
[25] = Tmax in CD-1 mouse brain at 30 mg/kg, po measured for 480 mins by LC-ESI-MS/MS analysis; type: ADME, organism-based; outline: as §1
[26] = Ratio of drug level in brain to plasma in CD-1 mouse at 3 mg/kg, iv by LC-ESI-MS/MS analysis; type: ADME, organism-based; settings: read-out: BPR; outline: as §1
[27] = Ratio of drug level in brain to plasma in CD-1 mouse at 30 mg/kg, po by LC-ESI-MS/MS analysis; type: ADME, organism-based; settings: read-out: BPR; outline: as §1

Sequence of Cholinesterase (Equus caballus, UniProt P81908) (P81908 whole entry): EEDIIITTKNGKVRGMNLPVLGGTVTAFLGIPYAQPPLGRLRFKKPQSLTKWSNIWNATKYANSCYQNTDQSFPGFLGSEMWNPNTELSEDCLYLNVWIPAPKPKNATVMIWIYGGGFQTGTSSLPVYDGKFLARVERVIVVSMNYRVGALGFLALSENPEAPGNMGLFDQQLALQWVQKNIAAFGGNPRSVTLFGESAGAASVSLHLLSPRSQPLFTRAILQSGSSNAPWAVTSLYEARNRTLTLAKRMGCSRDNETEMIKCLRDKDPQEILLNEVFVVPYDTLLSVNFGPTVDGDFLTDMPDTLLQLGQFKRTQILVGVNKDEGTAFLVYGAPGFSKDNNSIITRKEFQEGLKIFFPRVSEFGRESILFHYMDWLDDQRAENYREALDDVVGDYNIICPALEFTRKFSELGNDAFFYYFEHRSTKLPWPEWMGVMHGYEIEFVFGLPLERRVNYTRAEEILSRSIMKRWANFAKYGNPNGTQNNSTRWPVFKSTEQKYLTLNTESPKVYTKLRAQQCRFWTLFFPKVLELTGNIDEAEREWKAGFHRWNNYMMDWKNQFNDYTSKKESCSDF
Sequence of Cholinesterase (Homo sapiens, UniProt P06276) (P06276 whole entry): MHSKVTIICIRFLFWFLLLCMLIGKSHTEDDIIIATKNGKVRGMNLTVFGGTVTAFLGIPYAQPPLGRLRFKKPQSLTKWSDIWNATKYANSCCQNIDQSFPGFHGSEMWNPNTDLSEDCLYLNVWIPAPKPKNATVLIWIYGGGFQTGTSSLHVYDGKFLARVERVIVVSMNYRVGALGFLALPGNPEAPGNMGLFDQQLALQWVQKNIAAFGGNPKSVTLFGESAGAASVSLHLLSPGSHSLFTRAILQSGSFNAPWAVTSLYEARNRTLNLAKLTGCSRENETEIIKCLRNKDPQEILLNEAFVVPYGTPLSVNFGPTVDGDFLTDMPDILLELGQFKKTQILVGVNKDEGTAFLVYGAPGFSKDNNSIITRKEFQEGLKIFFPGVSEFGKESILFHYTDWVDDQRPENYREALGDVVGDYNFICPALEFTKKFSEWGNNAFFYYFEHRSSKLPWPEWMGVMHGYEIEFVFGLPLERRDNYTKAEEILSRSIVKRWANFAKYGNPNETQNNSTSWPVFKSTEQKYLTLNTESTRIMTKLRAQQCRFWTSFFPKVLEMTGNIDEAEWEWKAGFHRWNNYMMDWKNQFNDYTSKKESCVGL

O=S(=O)(c1ccccc1)n1ccc2c(OCCNCC3CCCCC3)cccc21
IC50 [1]: 89.9 nM
IC50 [2]: 551 nM
remaining at 2 h, 50 µM [3]: 59%
MNTC at 72 h [4]: ≤ 1000 nM
C0 [5]: 176 ng/mL
Cmax [6]: 532 ng/mL
C0 [7]: 404 ng/mL
Cmax [8]: 2800 ng/mL
Tmax [9]: 1 h
AUC(0-t) at 8 h [10]: 627 ng·h/mL
AUC(0-t) at 8 h [11]: 1800 ng·h/mL
AUCt [12]: 125194 ng·min/g
AUCt [13]: 734469 ng·min/g
MRT [14]: 3.18 h
MRT [15]: 3.24 h
MRT [16]: 2.83 h
MRT [17]: 3.24 h
bioavailability [18]: 28.7%
Vd/F [19]: 81.4 L/kg
CL/F [20]: 189 mL/min/kg
half-life [21]: 5.53 h
half-life [22]: 4.97 h
half-life [23]: 2.97 h
half-life [24]: 3 h
Tmax [25]: 1 h
Kp [26]: 3.33
Kp [27]: 6.79
